The text below walks through data of ChEMBL document CHEMBL4196161, “Lead Optimization of 5-Aryl Benzimidazolone- and Oxindole-Based AMPA Receptor Modulators Selective for TARP γ-8” (ACS Med Chem Lett, 2018).

Values after ≈ are worked out from the molar mass of the structure shown.

In one series the target is GRIA1/CACNG2 (Homo sapiens, UniProt P42261+Q9Y698). Put plainly: Modulation of recombinant human GluA1 flop isoform/TARPgamma2 expressed in HEK293F cells assessed as blockade of glutamate-induced calcium flux by calcium 5/6 dye based FLIPR assay. It is filed as cell-based. The gist of the method: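 HEK-293 cells transiently expressing human GluA1o cotransfected with γ-2; FLIPR calcium-flux read-out; pIC50 reported; n = 1, run in triplicate.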
GRIA1/CACNG2, sequence (P42261 whole entry, canonical isoform): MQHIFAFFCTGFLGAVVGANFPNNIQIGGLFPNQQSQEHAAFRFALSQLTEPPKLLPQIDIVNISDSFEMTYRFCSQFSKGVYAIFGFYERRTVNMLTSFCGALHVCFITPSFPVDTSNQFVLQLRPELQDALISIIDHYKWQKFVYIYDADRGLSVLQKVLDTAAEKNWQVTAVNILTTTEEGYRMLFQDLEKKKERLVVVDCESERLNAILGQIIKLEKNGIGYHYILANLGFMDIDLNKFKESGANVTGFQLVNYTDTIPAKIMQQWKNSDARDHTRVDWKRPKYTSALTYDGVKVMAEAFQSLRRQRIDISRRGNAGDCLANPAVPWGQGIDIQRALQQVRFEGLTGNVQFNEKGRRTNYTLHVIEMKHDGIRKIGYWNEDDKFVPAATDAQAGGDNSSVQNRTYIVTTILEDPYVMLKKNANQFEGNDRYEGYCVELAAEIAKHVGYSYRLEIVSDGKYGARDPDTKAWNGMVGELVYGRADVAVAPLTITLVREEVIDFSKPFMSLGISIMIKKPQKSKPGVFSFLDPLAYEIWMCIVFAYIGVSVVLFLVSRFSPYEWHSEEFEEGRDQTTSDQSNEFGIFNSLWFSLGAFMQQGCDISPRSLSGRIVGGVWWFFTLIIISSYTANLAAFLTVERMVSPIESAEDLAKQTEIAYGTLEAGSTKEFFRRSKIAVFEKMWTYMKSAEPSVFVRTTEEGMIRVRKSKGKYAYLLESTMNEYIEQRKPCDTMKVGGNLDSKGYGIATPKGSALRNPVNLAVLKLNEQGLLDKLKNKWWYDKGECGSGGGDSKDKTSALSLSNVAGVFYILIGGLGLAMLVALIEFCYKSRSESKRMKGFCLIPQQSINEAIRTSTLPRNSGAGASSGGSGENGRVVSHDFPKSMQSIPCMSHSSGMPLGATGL
GRIA1/CACNG2, sequence (Q9Y698 whole entry, canonical isoform): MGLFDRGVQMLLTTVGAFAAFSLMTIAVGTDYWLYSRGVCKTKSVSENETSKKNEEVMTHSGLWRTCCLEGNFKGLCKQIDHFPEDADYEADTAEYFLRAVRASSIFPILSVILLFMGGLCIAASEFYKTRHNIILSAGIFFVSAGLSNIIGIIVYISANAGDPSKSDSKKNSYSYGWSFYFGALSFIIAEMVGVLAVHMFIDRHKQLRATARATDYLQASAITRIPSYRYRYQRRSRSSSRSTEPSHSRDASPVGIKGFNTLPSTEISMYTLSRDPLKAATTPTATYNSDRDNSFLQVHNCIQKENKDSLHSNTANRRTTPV

Series [1] can be described thus: Clearance in Sprague-Dawley rat at 1 mg/kg, iv administered as single dose by LC-MS/MS analysis. The format is ADME, organism-based. The conditions noted are these: in vivo. The gist of the method:
(§1)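 Single 1 mg/kg i.v. dose as a solution to Sprague–Dawley rats (n = 3/group); vehicle 20% HP-β-CD in one study series, 1:1 PEG400/H2O in the other; plasma PK parameters derived.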

The nature of series [2]: Hepatic extraction ratio in human liver microsomes at 1 uM measured after 60 mins in presence of NADPH by LC-MS/MS analysis. The format is ADME, microsome. The conditions noted are these: read-out: ERH. The gist of the method:
(§2)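 Human or rat liver microsomal stability at 1 μM; results expressed as extraction ratio, i.e. predicted hepatic clearance divided by species-specific hepatic blood flow.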

A short description of series [3]: Hepatic extraction ratio in rat liver microsomes at 1 uM measured after 60 mins in presence of NADPH by LC-MS/MS analysis. It is filed as ADME, microsome. The conditions noted are these: read-out: ERH. An outline of the steps:
as §2

The nature of series [4]: Thermodynamic solubility of the compound in simulated gastric fluid at pH 1.6 incubated under stirred condition for 3 days. The conditions noted are these: read-out: Therm_solubility. It is filed as physicochemical. The gist of the method: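 Thermodynamic solubility (μM) determined in simulated gastric fluid at pH 1.6 and in fasted state simulated intestinal fluid at pH 6.5.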

A short description of series [5]: Protein binding in human plasma assessed as unbound fraction at 1 uM measured after 6 hrs by equilibrium dialysis method. The format is ADME, cell-free. The gist of the method: (§3)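 Human or rat plasma protein binding at 1 μM compound, expressed as fraction unbound (fub).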
The nature of series [6]: Protein binding in rat plasma assessed as unbound fraction at 1 uM measured after 6 hrs by equilibrium dialysis method. It is filed as ADME, cell-free. The gist of the method: as §3
A short description of series [7]: Half life in Sprague-Dawley rat at 1 mg/kg, iv administered as single dose by LC-MS/MS analysis. The conditions noted are these: in vivo. It is filed as ADME, organism-based. An outline of the steps:
as §1

Series [8] relates to Rattus norvegicus. Put plainly: Ex vivo receptor occupancy at GluA/TARPgamma8 in po dosed Sprague-Dawley rat assessed as plasma concentration causing 50% reduction in [3H]JNJ-56022486 receptor labeling in hippocampus at Tmax by autoradiography. The format is functional, organism-based. An outline of the steps: (§4)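 Oral dose–response in Sprague–Dawley rats, n = 3/dose (8 doses in one study; vehicle 0.5% HPMC or 20% HP-β-CD); hippocampal occupancy measured at Tmax by ex vivo autoradiography using [3H]-12; EC50 expressed against plasma (ng/mL) or brain (ng/g) exposure, ED50 against dose.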

Series [9] has as its system Rattus norvegicus. Put plainly: Ex vivo receptor occupancy at GluA/TARPgamma8 in po dosed Sprague-Dawley rat assessed as brain concentration causing 50% reduction in [3H]JNJ-56022486 receptor labeling in hippocampus at Tmax by autoradiography. It is filed as functional, organism-based. An outline of the steps: as §4
A short description of series [10]: Fraction unbound in rat brain at 5 uM after 5 hrs by equilibrium dialysis method. It is filed as ADME, tissue-based. The gist of the method: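 Rat brain tissue binding, reported as fraction unbound, at 5 μM compound.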
The species named for a further series is Homo sapiens. Nature of the series: Selectivity ratio of IC50 for recombinant human GluA1 flop isoform/TARPgamma2 expressed in HEK293F cells to IC50 for recombinant human GluA1 flop isoform/TARPgamma8 expressed in HEK293F cells. The format is cell-based. The gist of the method:
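Calcium-flux (FLIPR) inhibition in HEK-293 cells, giving pIC50 for each receptor. For γ-8, cells expressed a human GluA1o–γ-8 fusion construct, with at least three assays run in triplicate and reported as mean ± SD. For γ-2, cells expressed human GluA1-flop cotransfected with γ-2. The ratio compares the γ-2 IC50 with the γ-8 IC50.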

Series [11] is described as follows: Volume of distribution at steady state in Sprague-Dawley rat at 1 mg/kg, iv administered as single dose by LC-MS/MS analysis. The conditions noted are these: in vivo, read-out: Vdss. It is filed as ADME, organism-based. The gist of the method: as §1
Series [12] concerns Rattus norvegicus. Nature of the series: Ex vivo receptor occupancy at GluA/TARPgamma8 in po dosed Sprague-Dawley rat assessed as reduction in [3H]JNJ-56022486 receptor labeling in hippocampus measured within 10 mins by autoradiography. It is filed as functional.
The test system of series [13] is Rattus norvegicus. Put plainly: Ex vivo receptor occupancy at GluA/TARPgamma8 in Sprague-Dawley rat assessed as reduction in [3H]JNJ-56022486 receptor labeling in hippocampus at 3 mg/kg, po at Tmax by autoradiography relative to control. It is filed as functional. The gist of the method:
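Rats (Sprague–Dawley, n = 2/dose group) dosed orally with suspensions in 0.5% HPMC at 3 or 10 mg/kg; hippocampal GluA/γ-8 occupancy at Tmax by ex vivo autoradiography with [3H]12 radiotracer; brain (ng/g) and plasma (ng/mL) concentrations taken at Tmax.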

In series [14] the test system is Rattus norvegicus. Put plainly: Ex vivo receptor occupancy at GluA/TARPgamma8 in po dosed Sprague-Dawley rat assessed as plasma concentration causing 50% reduction in [3H]JNJ-56022486 receptor labeling in hippocampus at ED50 at Tmax by autoradiography. It is filed as functional, organism-based. The gist of the method:
as §4

The test system of series [15] is Rattus norvegicus. Put plainly: Ex vivo receptor occupancy at GluA/TARPgamma8 in po dosed Sprague-Dawley rat assessed as brain concentration causing 50% reduction in [3H]JNJ-56022486 receptor labeling in hippocampus at ED50 at Tmax by autoradiography. It is filed as functional, organism-based. The gist of the method:
as §4

Series [16] in a line: Thermodynamic solubility of the compound in fasted state simulated intestinal fluid at pH 6.5 incubated under stirred condition for 3 days. The conditions noted are these: read-out: Therm_solubility.
Series [17] in a line: Oral bioavailability in Sprague-Dawley rat at 5 mg/kg administered as single dose by LC-MS/MS analysis. It is filed as ADME, organism-based. The conditions noted are these: in vivo. The gist of the method:
(§5)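 Sprague–Dawley rats (n = 3/group) given compound as a solution in 20% HP-β-CD, 1 mg/kg i.v. and 5 mg/kg p.o.; plasma pharmacokinetics derived from these arms.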

Series [18] can be described thus: Apparent permeability across basolateral to apical side in MDCK-MDR1 cells at 5 uM measured after 60 mins by LC-MS/MS analysis. The format is ADME, cell-based, Canis lupus familiaris. The conditions noted are these: dog. An outline of the steps:
(§6)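 Bidirectional apparent permeability measured in Madin–Darby canine kidney cells transfected with the MDR1 (P-gp) gene; Papp reported in ×10–6 cm/s.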

The nature of series [19]: Apparent permeability across apical to basolateral side in MDCK-MDR1 cells at 5 uM measured after 60 mins by LC-MS/MS analysis. It is filed as ADME, cell-based, Canis lupus familiaris. The conditions noted are these: dog. The gist of the method: as §6
Series [20] in a line: Volume of distribution at steady state in Sprague-Dawley rat at 1 mg/kg, iv or 5 mg/kg, po administered as single dose by LC-MS/MS analysis. The format is ADME, organism-based. The conditions noted are these: in vivo, read-out: Vdss. The gist of the method:
as §1

Series [21] is described as follows: Cmax in Sprague-Dawley rat at 5 mg/kg, po administered as single dose by LC-MS/MS analysis. The format is ADME, organism-based. The conditions noted are these: in vivo. Also noted: dose 5 mg/kg, route oral. The gist of the method: as §5
The test system of series [22] is Rattus norvegicus. Nature of the series: Toxicity in po dosed Sprague-Dawley rat assessed as effect on central nervous system functions measured after 14 days. It is filed as organism-based. The conditions noted are these: in vivo, 336 h. An outline of the steps:
(§7)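 Repeat-dose toleration study in rats over 14 days at 20 and 60 mg/kg/day; CNS observations recorded and liver assessed by histological analysis.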

The subject of series [23] is Rattus norvegicus. Nature of the series: Hepatotoxicity in Sprague-Dawley rat assessed as necrosis at 20 to 60 mg/kg, po measured after 14 days by histological analysis. It is filed as toxicity, organism-based. The conditions noted are these: in vivo, 336 h. The gist of the method: as §7
Series [24] is described as follows: Ratio of unbound brain to plasma concentration in Sprague-Dawley rat at 1 mg/kg, iv or 5 mg/kg, po administered as single dose by LC-MS/MS analysis. The conditions noted are these: brain and plasma, read-out: K(p,uu,brain). The format is ADME, organism-based.
The test system of series [25] is Rattus norvegicus. Nature of the series: Ex vivo receptor occupancy at GluA/TARPgamma8 Sprague-Dawley rat assessed as plasma concentration causing 50% reduction in [3H]JNJ-56022486 receptor labeling in hippocampus po measured after 10 mins by autoradiography.

Consider `Cc1cc(-c2c(Cl)cccc2OC(F)(F)F)cc2c1NC(=O)C2`, for which, at GRIA1/CACNG2, the IC50 is 10 µM. The clearance in series [1] came to 28 mL/min/kg. Also, the hepatic extraction ratio at 1 h, 1 µM in [2] is 0.5; in series [3], 0.4. In addition, the solubility thermodynamic at 72 h was under 4 µM in [4] and 55 µM (≈ 18.8 µg/mL) in [16]. Further, the fraction unbound at 6 h, 1 µM in series [5] amounted to 0.3; in [6], 0.6. In [7], this compound gave a half-life of 1.9 h. In addition, the EC50 came out at 9 ng/mL (≈ 0.0263 µM) in the series with Rattus norvegicus [8], 71 ng/g in the series on Rattus norvegicus [9], 9 ng/mL (≈ 0.0263 µM) in the series with Rattus norvegicus [14] and 71 ng/g in the series with Rattus norvegicus [15]. This compound showed a fraction unbound at 5 h, 5 µM in series [10] of 0.4. Also, the Ratio IC50 in the series listed under Homo sapiens is over 1000. Further, the Vd in [11] amounted to 3.5 L/kg. The ED50 in the series with Rattus norvegicus [12] was 0.6 mg/kg. Also, the Occ in the series on Rattus norvegicus [13] came out at 82%.
`O=c1[nH]c2ccc(-c3c(Cl)cccc3OC(F)(F)F)cc2[nH]1`: in [17], the bioavailability is 133%. In addition, the clearance in series [1] was determined as 6.9 mL/min/kg. In addition, the Papp B→A at 1 h, 5 µM in [18] was 24 ×10⁻⁶ cm/s. Besides, the Papp A→B at 1 h, 5 µM in series [19] came out at 22 ×10⁻⁶ cm/s. Moreover, the results for the solubility thermodynamic at 72 h in [4] and in [16] were under 4 µM and 74 µM (≈ 24.3 µg/mL), respectively. Besides, the fraction unbound at 6 h, 1 µM in [5] is 0.3. The Vd in series [20] is 3.3 L/kg. Moreover, the half-life in series [7] is 5.8 h. For the same compound, the Cmax in [21] worked out at 1030 ng/mL. The EC50 in the series with Rattus norvegicus [9] was 545 ng/g; in the series on Rattus norvegicus [25] it was 145 ng/mL (≈ 0.441 µM). For the same compound, the Activity entry is “Non-Toxic” in the series with Rattus norvegicus [22] and “Toxic” with Rattus norvegicus [23]. Also, in the series with Rattus norvegicus [12], the ED50 is 0.5 mg/kg. For the same compound, in [24], the Kp uu amounted to 0.6.
